Assay results taken from ChEMBL document CHEMBL5107948, “Activity-based protein profiling reveals deubiquitinase and aldehyde dehydrogenase targets of a cyanopyrrolidine probe” (RSC Med Chem, 2021).
Calls of active or inactive are those of the source. The rule behind the calls is not given here.

Tests used:
[1] = molecular target: 4-trimethylaminobutyraldehyde dehydrogenase (Homo sapiens) (UniProt P49189); test: Binding affinity to ALDH9A1 in human HEK293 cells assessed as fold change at 130 nM incubated for 3 to 6 hrs by LFQ-chemical proteomics analysis; assay type: cell-based; conditions: time 3-6 hrs
Outline: (§1)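 HEK293 cells exposed to alkyne ABP or DMSO for 3, 6 or 18 h, washed, lysed in PBS/1% Triton X-100/0.1% SDS. Lysates (400 µg, biological triplicates) CuAAC-ligated to AzRB (100 µM, CuSO4 1 mM, TCEP 1 mM, TBTA 100 µM, 1 h RT). NeutrAvidin enrichment, on-bead TCEP/CAA reduction-alkylation, overnight trypsin digest at 37 °C, LC-MS/MS label-free quantification. Two-sample t-test against DMSO (n=3, permutation FDR 0.01, S0=1).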

[2] = molecular target: Ubiquitin carboxyl-terminal hydrolase isozyme L1 (Homo sapiens) (UniProt P09936); test: Inhibition of UCHL1 in human HEK293 cells assessed as reduction in UCHL1-Ub level using HA-Ub-VME as substrate at 0.001 to 30 uM incubated for 1 hr by immunoblotting analysis; assay type: cell-based; conditions: dose 0.001-30 µM
Outline: (§2)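 Near-confluent HEK293 cells treated with compound in medium for 1 h at 37 °C, lysed in Tris/NP-40/CHAPS buffer with benzonase. Lysate (20 µg) reacted with HA-Ahx-Ahx-Ub-VME (0.5 µg) 15 min at room temperature, boiled 5 min at 95 °C in SDS loading buffer with BME, SDS-PAGE and immunoblot.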

[3] = molecular target: T1, Ubiquitin carboxyl-terminal hydrolase isozyme L3 (Homo sapiens) (UniProt P15374); test: Inhibition of UCHL3 in human HEK293 cells using HA-Ub-VME as substrate at 0.1 to 10 uM incubated for 1 hr by immunoblotting analysis; assay type: cell-based; conditions: dose 0.1-10 µM; outline: as §2
T1 sequence (whole entry): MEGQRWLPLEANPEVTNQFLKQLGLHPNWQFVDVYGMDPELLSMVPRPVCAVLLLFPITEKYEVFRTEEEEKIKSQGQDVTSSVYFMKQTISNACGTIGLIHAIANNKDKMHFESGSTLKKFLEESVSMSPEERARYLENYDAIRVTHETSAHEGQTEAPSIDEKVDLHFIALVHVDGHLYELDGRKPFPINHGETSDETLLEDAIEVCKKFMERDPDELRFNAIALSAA

[4] = molecular target: Ubiquitin carboxyl-terminal hydrolase isozyme L1 (Homo sapiens) (UniProt P09936); test: Binding affinity to GST-tagged recombinant UCHL1 (unknown origin) assessed as covalent adduct formation at 13 uM incubated for 1 hr by LC-ESI-MS analysis
[5] = molecular target: T2, Ubiquitin carboxyl-terminal hydrolase isozyme L3 (Homo sapiens, UniProt P15374); test: Inhibition of GST-tagged recombinant UCHL3 (unknown origin) using Ub-Lys-TAMRA as substrate incubated for 30 mins by fluorescence polarization assay
T2 sequence (P15374 whole entry): T1 sequence (whole entry)
Outline: (§3)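 Recombinant DUB (UCHL1 or UCHL3 at 5 nM) preincubated 30 min RT with 8-point compound dilutions in Tris pH 7.5/NaCl or Tris pH 7.5 buffer with Tween-20, BSA and 5 mM BME. Ub-Lys-TAMRA (50 nM) added; fluorescence polarization (Ex 540/Em 590 nm) read at once and after 2 h RT. Triplicate; four-parameter IC50.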

[6] = molecular target: Ubiquitin carboxyl-terminal hydrolase isozyme L1 (Homo sapiens) (UniProt P09936); test: Binding affinity to UCHL1 in human HEK293 cells at 40 nM incubated for 3 hrs by In-gel fluorescence analysis; assay type: cell-based
Outline: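 HEK293 cells given 10–2500 nM ABP for 3, 6 or 18 h. Lysates clicked to AzTB, mixed with Laemmli buffer at 0.31% v/v final BME for 5 min without boiling, resolved on 12% acrylamide gels, imaged by in-gel TAMRA fluorescence.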

[7] = molecular target: Ubiquitin carboxyl-terminal hydrolase isozyme L1 (Homo sapiens) (UniProt P09936); test: Binding affinity to UCHL1 in human HEK293 cells at 31 nM by TAMRA labelled pulldown based In-gel fluorescence analysis; assay type: cell-based
Outline: (§4)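 HEK293 cells treated with ABP; lysate (150 µg) CuAAC-ligated to AzTB, precipitated, resuspended. 100 µg incubated with streptavidin magnetic beads 2 h RT, washed with 0.2% SDS/PBS, eluted by boiling 10 min at 95 °C. Eluates run on SDS-PAGE and read by TAMRA in-gel fluorescence or by immunoblot on nitrocellulose with HRP chemiluminescence.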

[8] = molecular target: Ubiquitin carboxyl-terminal hydrolase isozyme L1 (Homo sapiens) (UniProt P09936); test: Binding affinity to UCHL1 in human HEK293 cells at 31 nM by TAMRA labelled pulldown based immunoblotting analysis; assay type: cell-based; outline: as §4
[9] = molecular target: Aldehyde dehydrogenase family 3 member A2 (Homo sapiens) (UniProt P51648); test: Binding affinity to ALDH3A2 in human HEK293 cells assessed as fold change at 130 nM incubated for 3 to 6 hrs by LFQ-chemical proteomics analysis; assay type: cell-based; conditions: time 3-6 hrs; outline: as §1
[10] = molecular target: Ubiquitin carboxyl-terminal hydrolase isozyme L1 (Homo sapiens) (UniProt P09936); test: Inhibition of GST-tagged recombinant UCHL1 (unknown origin) using Ub-Lys-TAMRA as substrate at 1 uM incubated for 30 mins by fluorescence polarization assay; outline: as §3
[11] = molecular target: T3, Glutamine amidotransferase-like class 1 domain-containing protein 3, mitochondrial (Homo sapiens) (UniProt P0DPI2); test: Binding affinity to GATD3A in human HEK293 cells assessed as fold change at 130 nM incubated for 3 to 6 hrs by LFQ-chemical proteomics analysis; assay type: cell-based; conditions: time 3-6 hrs; outline: as §1
T3 sequence (whole entry): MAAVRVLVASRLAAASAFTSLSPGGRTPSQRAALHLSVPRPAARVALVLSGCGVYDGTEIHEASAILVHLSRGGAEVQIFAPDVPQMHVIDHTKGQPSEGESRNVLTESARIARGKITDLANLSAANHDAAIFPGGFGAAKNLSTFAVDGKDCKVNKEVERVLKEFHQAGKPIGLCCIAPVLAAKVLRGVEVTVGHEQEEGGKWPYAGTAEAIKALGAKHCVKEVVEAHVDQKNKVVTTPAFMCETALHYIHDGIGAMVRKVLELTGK

[12] = molecular target: T3, Glutamine amidotransferase-like class 1 domain-containing protein 3, mitochondrial (Homo sapiens); test: Binding affinity to GATD3A in human HEK293 cells at 130 to 500 nM in presence of ABP MT16-205 by LFQ-NanoLC-MS/MS analysis; assay type: cell-based; conditions: dose 130-500 nM, DDE = dose-dependent effect
Outline: (§5)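 Competition format: HEK293 cells pre-treated 1 h with competitor or DMSO, then exposed to ABP MT16-205. Lysis in PBS/Triton/SDS buffer, AzRB click ligation, NeutrAvidin pulldown, on-bead TCEP/chloroacetamide treatment and overnight tryptic digestion. Label-free LC-MS/MS; two-sample t-test versus control (n=3, permutation FDR 0.01, S0=1).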

[13] = molecular target: Ubiquitin carboxyl-terminal hydrolase isozyme L1 (Homo sapiens) (UniProt P09936); test: Inhibition of UCHL1 in human HEK293 cells at 130 to 2000 nM in presence of ABP MT16-205 by Competitive pulldown based immunoblotting analysis; assay type: cell-based; conditions: dose 130-2000 nM, DDE = dose-dependent effect
Outline: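 Lysates AzTB-clicked, streptavidin bead pulldown (2 h RT), boiled elution, SDS-PAGE. Target detected by immunoblot: 3% BSA/TBS-T block, primary antibody 1.5 h RT or overnight at 4 °C, HRP secondary, chemiluminescence.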

[14] = molecular target: Ubiquitin carboxyl-terminal hydrolase isozyme L1 (Homo sapiens) (UniProt P09936); test: Binding affinity to UCHL1 in human HEK293 cells at 130 to 500 nM in presence of ABP MT16-205 by LFQ-NanoLC-MS/MS analysis; assay type: cell-based; conditions: dose 130-500 nM, DDE = dose-dependent effect; outline: as §5
[15] = molecular target: 4-trimethylaminobutyraldehyde dehydrogenase (Homo sapiens) (UniProt P49189); test: Binding affinity to ALDH9A1 in human HEK293 cells at 130 to 500 nM in presence of ABP MT16-205 by LFQ-NanoLC-MS/MS analysis; assay type: cell-based; conditions: dose 130-500 nM, DDE = dose-dependent effect; outline: as §5

Ubiquitin carboxyl-terminal hydrolase isozyme L1 (Homo sapiens), sequence (P09936 whole entry, looked up): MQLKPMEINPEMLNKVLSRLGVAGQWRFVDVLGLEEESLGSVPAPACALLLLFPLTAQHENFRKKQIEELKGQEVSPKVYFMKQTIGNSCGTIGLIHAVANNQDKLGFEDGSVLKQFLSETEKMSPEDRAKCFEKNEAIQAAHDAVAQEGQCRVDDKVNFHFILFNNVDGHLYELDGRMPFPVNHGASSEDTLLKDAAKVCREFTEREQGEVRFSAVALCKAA
4-trimethylaminobutyraldehyde dehydrogenase (Homo sapiens), sequence (P49189 whole entry): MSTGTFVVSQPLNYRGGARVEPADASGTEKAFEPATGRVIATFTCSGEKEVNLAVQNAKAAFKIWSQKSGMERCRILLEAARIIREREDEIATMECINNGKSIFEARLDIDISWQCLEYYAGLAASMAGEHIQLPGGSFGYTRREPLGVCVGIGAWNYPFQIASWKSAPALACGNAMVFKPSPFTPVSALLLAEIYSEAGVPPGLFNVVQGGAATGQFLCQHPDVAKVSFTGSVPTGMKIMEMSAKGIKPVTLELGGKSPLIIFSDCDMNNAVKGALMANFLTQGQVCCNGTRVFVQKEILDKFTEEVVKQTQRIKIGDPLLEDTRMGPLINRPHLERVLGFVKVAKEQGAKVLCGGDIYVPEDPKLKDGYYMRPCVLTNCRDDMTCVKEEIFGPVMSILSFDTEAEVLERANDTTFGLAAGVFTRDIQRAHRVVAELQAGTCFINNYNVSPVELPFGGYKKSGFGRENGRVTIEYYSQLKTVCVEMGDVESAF
Aldehyde dehydrogenase family 3 member A2 (Homo sapiens), sequence (P51648 whole entry): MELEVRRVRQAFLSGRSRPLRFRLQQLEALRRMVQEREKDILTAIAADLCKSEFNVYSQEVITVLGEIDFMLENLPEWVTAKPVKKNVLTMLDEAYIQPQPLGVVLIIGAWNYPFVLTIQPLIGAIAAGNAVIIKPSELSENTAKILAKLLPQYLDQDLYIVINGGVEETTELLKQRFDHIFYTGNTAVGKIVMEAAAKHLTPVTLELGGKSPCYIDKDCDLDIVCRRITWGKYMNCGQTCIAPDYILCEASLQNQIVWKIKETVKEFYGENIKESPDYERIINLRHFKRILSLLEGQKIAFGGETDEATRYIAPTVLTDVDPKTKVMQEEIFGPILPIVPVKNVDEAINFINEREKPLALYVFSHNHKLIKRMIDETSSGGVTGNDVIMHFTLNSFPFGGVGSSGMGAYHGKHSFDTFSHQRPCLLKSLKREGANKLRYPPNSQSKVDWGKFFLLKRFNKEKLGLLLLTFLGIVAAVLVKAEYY

Compound	fold change (FC) [1]	inhibition [2]	inhibition [3]	Activity [4]	IC50 [5]	Activity [6]	Activity [7]	Activity [8]	fold change (FC) [9]	inhibition [10]	fold change (FC) [11]	Activity [12]	inhibition [13]	Activity [14]	Activity [15]
C#Cc1ccc(-c2cnc(NC(=O)[C@H]3CCN(C#N)C3)s2)cc1	> 64	Active	Active	Active	> 10 µM	Active	Active	Active	> 64	Active	> 64	–	–	–	–
N#CN1CC[C@H](C(=O)Nc2ncc(-c3ccccc3)s2)C1	–	–	Active	Active	> 10 µM	–	–	–	–	Active	–	Dde	Dde	Dde	Dde
